{"source": "paper PMC3158287", "about": "(Nature chemical biology, 2011)", "key": {"human cancer cell lines [1]": {"tested_on": "human cancer cell lines", "assay_type": "cell-based"}, "OSBP^M446W": {"target": "T1, OSBP^M446W (Homo sapiens, UniProt P22059, M446W)", "T1 sequence (P22059 1-807 M446W)": "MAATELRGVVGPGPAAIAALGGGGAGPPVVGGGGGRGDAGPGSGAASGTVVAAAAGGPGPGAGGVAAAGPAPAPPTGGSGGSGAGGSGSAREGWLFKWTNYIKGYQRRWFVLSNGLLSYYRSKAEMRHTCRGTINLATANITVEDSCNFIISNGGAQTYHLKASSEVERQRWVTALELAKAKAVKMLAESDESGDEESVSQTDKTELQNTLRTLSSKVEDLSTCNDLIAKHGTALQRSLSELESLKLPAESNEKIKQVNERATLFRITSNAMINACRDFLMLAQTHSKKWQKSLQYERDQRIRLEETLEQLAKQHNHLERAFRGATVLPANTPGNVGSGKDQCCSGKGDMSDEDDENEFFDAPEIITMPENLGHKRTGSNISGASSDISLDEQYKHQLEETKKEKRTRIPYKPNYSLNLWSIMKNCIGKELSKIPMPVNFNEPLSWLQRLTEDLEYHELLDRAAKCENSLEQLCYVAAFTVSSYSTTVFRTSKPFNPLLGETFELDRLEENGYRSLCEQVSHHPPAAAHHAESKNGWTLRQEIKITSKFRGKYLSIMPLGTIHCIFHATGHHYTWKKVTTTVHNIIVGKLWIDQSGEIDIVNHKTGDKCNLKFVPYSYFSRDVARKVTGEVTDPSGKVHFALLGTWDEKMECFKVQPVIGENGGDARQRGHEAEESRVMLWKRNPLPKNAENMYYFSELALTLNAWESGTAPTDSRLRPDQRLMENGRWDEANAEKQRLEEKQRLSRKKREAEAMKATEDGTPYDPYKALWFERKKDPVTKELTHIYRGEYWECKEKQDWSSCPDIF", "experiment": "[3H]25-OHC binding assay, OSBP M446W mutant"}, "OSBP [2]": {"target": "T2, OSBP (Homo sapiens, UniProt P22059)", "T2 sequence (P22059 1-807)": "T1 sequence (P22059 1-807 M446W) with W446M", "experiment": "OSBP protein levels by western blotting", "assay_type": "cell-based", "settings": "HCT-116 cells", "procedure,_shortened": "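HCT-116 cells were treated with test compound at 50 nM or 10 nM over a time course including 24 h. Some samples also received proteasome inhibitor MG-132 or lactacystin. OSBP was measured by western blotting with polyclonal rabbit anti-OSBP (N-terminus) antibody. Data are n = 3, compared with vehicle-treated cells by two-tailed Student's t-test.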"}, "OSBP^V582M": {"target": "T3, OSBP^V582M (Homo sapiens, UniProt P22059, V582M)", "T3 sequence (P22059 1-807 V582M)": "T1 sequence (P22059 1-807 M446W) with W446M, V582M", "experiment": "[3H]25-OHC binding assay, OSBP V582M mutant"}, "[3]": {"tested_on": "sphingomyelin biosynthesis in CHO-K1 cells", "experiment": "Sphingomyelin biosynthesis, [3H]serine pulse labeling, CHO-K1", "assay_type": "cell-based, Chinese hamster", "settings": "CHO-K1 cells"}, "[4]": {"tested_on": "HeLa cells overexpressing ORP4L", "experiment": "Overexpression-viability assay, ORP4L-Myc-His", "assay_type": "cell-based, human", "settings": "48 h, versus lacZ"}, "[5]": {"tested_on": "HeLa cells overexpressing wild-type OSBP", "experiment": "Overexpression-viability assay, wild-type OSBP-Myc-His", "assay_type": "cell-based, human", "settings": "48 h, versus lacZ"}, "OSBP [6]": {"target": "T2, OSBP", "experiment": "OSBP localization by immunofluorescence microscopy, HCT-116", "assay_type": "cell-based", "settings": "HCT-116 cells, 4 h; 5 μM schweinfurthin A, 10 nM OSW-1, 20 nM cephalostatin 1", "procedure,_shortened": "(§1)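 Cells on coverslips were grown 72 h, then given test compound or vehicle (4 h for HCT-116). They were fixed 10 min in 3.7% formaldehyde/PBS and permeabilised 5 min in 0.5% Triton X-100. Blocking used Image-iT FX, then 1% BSA/PBS. Rabbit anti-OSBP (N-terminus) and mouse anti-p230 were applied overnight at 4 °C, then Alexa Fluor secondaries for 60 min with Hoechst 33258. Imaging was by confocal microscopy.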"}, "OSBP [7]": {"target": "T2, OSBP", "experiment": "OSBP localization by immunofluorescence microscopy, A549", "assay_type": "cell-based", "settings": "A549 cells", "procedure,_shortened": "as §1"}, "CERT": {"tested_on": "CERT", "experiment": "CERT protein amount in treated cells", "assay_type": "cell-based, human", "settings": "GI90 concentration, HCT-116 or A549 cells"}, "human cancer cell lines [8]": {"tested_on": "human cancer cell lines", "settings": "cited from earlier work"}, "[9]": {"tested_on": "HCT-116 p21^−/− cells stably transfected with shOSBP or shNT", "experiment": "OSBP shRNA knockdown and dose-shift experiment", "assay_type": "cell-based, human", "settings": "72 h", "procedure,_shortened": "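HCT-116 p21−/− cells were stably transfected with OSBP-targeting or nontargeting shRNA in the pSIREN-RetroQ vector. […] Values are mean ± s.d. of 3–4 experiments, compared with shNT cells by two-tailed Student's t-test.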"}, "HCT-116 cells": {"tested_on": "HCT-116 cells", "experiment": "Suppression of antiproliferative activity by 25-OHC coadministration", "assay_type": "cell-based, human", "procedure,_shortened": "(§2)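 HCT-116 p21+/+ and p21−/− cells were seeded in 96-well plates and rested 24 h. A time-zero plate was read with CellTiter-Blue (resazurin) after 90 min at 37 °C, fluorescence 544 nm ex / 590 nm em. Serially diluted test compound was added as 4× solution. Viability was re-read at 48 h and GI50 derived. For coadministration, 10 μM 25-OHC was added with test compound at 250 nM or 10 nM.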"}, "HCT-116 p21^−/− cells [10]": {"tested_on": "HCT-116 p21^−/− cells", "experiment": "Cell viability assay, HCT-116 p21-/-", "assay_type": "cell-based, human", "settings": "GI50 after 48 h", "procedure,_shortened": "as §2"}, "HCT-116 p21^−/− cells [11]": {"tested_on": "HCT-116 p21^−/− cells", "settings": "cited from earlier work"}}, "note": "Substitutions are numbered along the chain they refer to."}
{"smiles": "C[C@H](CCCC(C)(C)O)[C@H]1CC[C@H]2[C@@H]3CC=C4C[C@@H](O)CC[C@]4(C)[C@H]3CC[C@]12C", "note": "[25-OHC, 25-hydroxycholesterol, reference compound]", "values": [{"measurement": "Cytotoxicity", "setting": "human cancer cell lines [1]", "result": "not cytotoxic at concentrations up to 10 μM"}, {"measurement": "Kd", "setting": "OSBP^M446W", "result": 0.041, "unit": "µM"}, {"measurement": "Effect on OSBP levels (compound alone)", "setting": "OSBP [2]; 25-OHC 10 μM", "result": "did not affect OSBP levels"}, {"measurement": "Kd", "setting": "OSBP^V582M", "result": 0.082, "unit": "µM"}, {"measurement": "Increase in the biosynthesis of sphingomyelin", "setting": "[3]; 5 μM, 6 h", "result": "approximately four"}, {"measurement": "Effect on sphingomyelin biosynthesis", "setting": "[3]; GI90 dose (15 μM)", "result": "robust stimulation"}]}
{"smiles": "C[C@@H]1[C@]2(O[C@H]3C=C4[C@@H]5CC[C@H]6Cc7nc8c(nc7C[C@]6(C)[C@H]5C[C@@H](O)[C@]4(C)[C@]31O)C[C@@H]1CC[C@H]3C4=CC[C@@H]5[C@H](C)[C@@]6(OC[C@]45C(=O)C[C@@H]3[C@@]1(C)C8)OC(C)(C)C[C@H]6O)O[C@](C)(CO)C[C@H]2O", "note": "[cephalostatin 1, Cephalostatin 1]", "values": [{"measurement": "Desensitization factor by ORP4L overexpression (relative GI30)", "setting": "[4]", "result": "2–5"}, {"measurement": "Desensitization factor by OSBP overexpression (relative GI30)", "setting": "[5]", "result": "2–5"}, {"measurement": "OSBP localization", "setting": "OSBP [6]", "result": "partially localize to the plasma membrane"}, {"measurement": "OSBP localization", "setting": "OSBP [7]", "result": "dispersal or vesiculation of OSBP"}, {"measurement": "Amount of CERT protein", "setting": "CERT", "result": "not affected"}, {"measurement": "Ki", "setting": "OSBP^M446W", "result": 0.031, "unit": "µM"}, {"measurement": "GI50 (half-maximal inhibitory concentration)", "setting": "human cancer cell lines [8]", "result": "nanomolar range"}, {"measurement": "Reduction in OSBP protein levels", "setting": "OSBP [2]; 50 nM, 24 h", "result": "approximately 75%"}, {"measurement": "Sensitization by OSBP shRNA knockdown (GI50 shift shOSBP vs shNT)", "setting": "[9]", "result": "four"}, {"measurement": "Effect of 10 μM 25-OHC coadministration on growth inhibition", "setting": "HCT-116 cells; HCT-116 cells, 250 nM cephalostatin 1 or 10 nM OSW-1", "result": "nearly complete desensitization"}, {"measurement": "inhibition at 0.25 µM", "setting": "HCT-116 cells; Homo sapiens, HCT-116, 48 h, read-out: Growth inhibition when administered alone", "result": "> 75", "unit": "%"}, {"measurement": "p21^−/− selectivity of growth inhibition (HCT-116 p21^−/− versus wild-type)", "setting": "HCT-116 p21^−/− cells [10]", "result": "selectively growth-inhibitory"}, {"measurement": "Ki", "setting": "OSBP^V582M", "result": 0.031, "unit": "µM"}]}
{"smiles": "CC(/C=C/C=C(C)/C=C/C=C(\\C)C(=O)O)=C1/C(=O)C[C@H]2[C@@]3(C)CCC(=O)C(C)(C)[C@@H]3CC[C@]12C", "note": "[stellettin E]", "values": [{"measurement": "Times more growth-inhibitory to HCT-116 p21^−/− cells than to HCT-116 wild-type cells", "setting": "HCT-116 p21^−/− cells [11]", "result": 117, "unit": "times"}]}
